The results in this text go back to PubChem BioAssay AID504499 (Broad Institute, 2011).

The source made the active and inactive calls.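 How the source made its calls: active means compounds whose fitted half-maximal growth inhibition potency lies within ten times the top tested dose; inconclusive means flat inhibition of 30 to 70 percent, or poor fit; inactive means the rest.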

Tested on in one test: not listed separately
The experiment in a line: single-agent antifungal activity without fluconazole – CaCi-2, no fluconazole, powder samples, set 9, counter-screen for antifungal drug resistance project, dose response (AID 504499). As to conditions: C. albicans CaCi-2 growth without fluconazole, Alamar Blue, 48 h; at 26 µM (top of the series). Put shortly: (§1)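 system = C. albicans CaCi-2 | amount = inoculum at 0.00015 A600 | medium = RPMI synthetic defined growth medium without fluconazole | schedule = Yeast–compound growth 48 h, 37 °C, then Alamar Blue 2 h | benchmarks = geldanamycin positive control | signal = Alamar Blue fluorescence, 544/590 nm | evaluation = relative yeast growth derived from Alamar Blue fluorescence signal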
Regarding `O=C(Cn1c2ccccc2c2nc3n(c(=O)c21)CCS3)N1CCCCC1`, the growth change, negative = inhibition is -17.6% (inactive).
As to `COC(=O)Cn1nc(C2CCCCC2)c2ccccc21`, the growth change, negative = inhibition is -13.2% (inactive).
The same measure, in the same setting: then `c1ccc(-c2nn(Cc3nnco3)c3ccccc23)cc1`, with 18.3% (inactive); and `COC(=O)Cn1nc(-c2cccc(F)c2)c2ccccc21`, with -24.6% (inactive).
Still for that read-out and setting: in the case of `CCc1nn(CC(=O)OC)c2ccccc12` it was -15.4% (inactive).
`O=C(Cn1c2ccccc2c2nc3n(c(=O)c21)CCS3)N1CC=CC1`: the growth change, negative = inhibition is 6.32% (inactive).
For the compound `O=C(Cn1c2ccccc2c2nc3n(c(=O)c21)CCS3)N1CCC(F)(F)CC1`, the growth change, negative = inhibition was 5.44% (inactive).
Same read-out and setting: then `O=C(Cn1c2ccc(F)cc2c2nc3n(c(=O)c21)CCS3)N1CCC(F)(F)CC1`, with -9.87% (inactive); and `COC(=O)Cn1nc(-c2cnco2)c2ccccc21`, with 22% (inactive).
Regarding `COC(=O)Cn1nc(-c2cccc(OC)c2)c2ccccc21`, the growth change, negative = inhibition is -28.4% (inactive).
The same measure, in the same setting: then `CC1(O)CN(C(=O)Cn2c3ccccc3c3nc4n(c(=O)c32)CCS4)C1`, with 5.26% (inactive); and `COC(=O)Cn1nc(-c2ccccc2)c2cccnc21`, with -7.57% (inactive); and `O=C(O)Cn1c2ccccc2c2nc3n(c(=O)c21)CCS3`, with 31.2% (inactive).
In the case of `COC(=O)n1nc(-c2ccccc2)c2ccccc21`, the growth change, negative = inhibition was -9.34% (inactive).
As for `O=C(Cn1c2ccccc2c2nc3n(c(=O)c21)CCS3)N1CCC(F)(F)C1`, the growth change, negative = inhibition was 5.06% (inactive).
With `CC1CCN(CCn2c3ccccc3c3nc4n(c(=O)c32)CCS4)CC1`, the growth change, negative = inhibition is 2.22% (inactive).
`O=C(Cn1c2ccc(F)cc2c2nc3n(c(=O)c21)CCS3)N1CCC(F)(F)C1`: the growth change, negative = inhibition is -1.64% (inactive).
The same measure, in the same setting: in the case of `COC(=O)Cn1nc(C(C)(C)C)c2ccccc21` it was 6.09% (inactive); in that of `O=C(Cn1c2ccccc2c2nc3n(c(=O)c21)CCS3)N1CCCC1`, -33.3% (inactive); in that of `COC(=O)Cn1nc(-c2cccnc2)c2ccccc21`, 1.88% (inactive).
With `O=C(O)Cn1c2ccc(F)cc2c2nc3n(c(=O)c21)CCS3`, the growth change, negative = inhibition was -15.5% (inactive).
For the compound `O=C(Cn1c2ccc(F)cc2c2nc3n(c(=O)c21)CCS3)N1CC=CC1`, the growth change, negative = inhibition is 2.91% (inactive).
The same measure, in the same setting: then `COC(=O)Cn1nc(C2CC2)c2ccccc21`, with 4% (inactive); and `CN1CCN(C(=O)Cn2c3ccccc3c3nc4n(c(=O)c32)CCS4)CC1`, with 2.02% (inactive); and `COC(=O)Cn1nc(-c2cccc(C)c2)c2ccccc21`, with -23.2% (inactive).
Turning to `COC(=O)Cn1nc(-c2cscn2)c2ccccc21`, the growth change, negative = inhibition was -11.4% (inactive).

The next test deals with C. albicans CaCi-2 (fluconazole-resistant clinical isolate) growth without fluconazole, Alamar Blue, 48 h. Described as above.
Conditions: not given
Put shortly: as §1
As for `COC(=O)Cn1c2ccc(F)cc2c2nc3n(c(=O)c21)CCS3`, the half-maximal activity concentration (AC50) is 19.4 µM.

What is called AC50 is the midpoint of the concentration-response curve, whichever way the signal moves.
